Laboratory results: PubChem BioAssay AID504383 (The Scripps Research Institute Molecular Screening Center, 2011)
Hit rate of the full screen: of about 2,500 compounds, about 1,200 (48%) were called active.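 The calls were made as follows: active = mean activation above the low control average plus 3 SD, as set in the primary screen (cut at about 12% in these data); inactive = the rest.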 So high a share suggests a set chosen from earlier hits. Some of the results follow.

Biological target: Troponin I, cardiac muscle (Homo sapiens) + Troponin T, cardiac muscle (Homo sapiens) + Troponin C, slow skeletal and cardiac muscles (Homo sapiens) (UniProt P19429+P45379+P63316)
Assay: calcium sensitizers of cardiac thin filaments – biochemical, IANBD-TnC fluorescence, triplicate, confirmation (AID 504383);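 also: 0% = DMSO at 0.472 mM calcium and 100% = DMSO at 2.9 mM calcium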
Details: IANBD-labeled cardiac RTF, Ca2+ sensitivity fluorescence; at 7.2 µM; hits give high values; scaled from EC20 to saturating calcium; tested at EC20 calcium, 0.472 mM
In short: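 Assay system: labelled regulated thin filaments / Timing: 15 min at 25 °C / Detection: fluorescence intensity of labelled filaments / Measure: fluorescence gain scaled between EC20 and EC100 calcium controls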

How did the activation turn out when `CN(C)c1ccc(/C=C/c2nc3ccccc3c(=O)[nH]2)cc1` was run?
The activation was 9.5% (inactive).

For `NS(=O)(=O)c1cccc(NC(=O)CCc2ccc(S(=O)(=O)N3CCOCC3)cc2)c1`, which activation is on record?
Its activation is 84.4% (active).

Which activation does the source give for `CCOC(=O)Cn1nc2sc3ccccc3n2c(=O)c1=O` here?
The activation was 8.56% (inactive).

With `CCn1cc(/C=C/c2cc[n+](C)cc2)c2ccccc21` as the compound, how does the activation read?
Its activation is 12.4% (active).

How did the activation turn out when `Cc1oc2c(cc(NS(=O)(=O)c3ccc(C(C)C)cc3)c3ccccc32)c1C(=O)O` was run?
The activation was 9.7% (inactive).

For `COc1ccc(/C=C2\SC(=S)N(CCCC(=O)Nc3ccccn3)C2=O)cc1OC`, which activation is on record?
Its activation is 9.09% (inactive).

`Brc1ccc(C2=CC(c3ccco3)n3ncnc3N2)cc1` (configuration not stated) was tested. Which activation did it give?
The activation was 7.55% (inactive).

Which activation does the source give for `CCOC(=O)c1c(C)[nH]c(C2=NNC(=NC(C)COC)SC2)c1C` (configuration not stated) here?
Its activation is 81% (active).

`O=C(Nc1nc2c(s1)CN(Cc1ccccc1)CC2)c1cccc(S(=O)(=O)N2CCc3ccccc32)c1` was tested. Which activation did it give?
Its activation is 5.41% (inactive).

`CCN(CC)S(=O)(=O)c1ccc2c(c1)nc(CCC(=O)Nc1ccc3c(c1)OCO3)n2C` was tested. Which activation did it give?
Its activation is 8.98% (inactive).

How did the activation turn out when `CC1CCN(c2ccc3c(c2)S(=O)(=O)c2cccc(C(=O)NCc4cccc(F)c4)c2C3=O)CC1` was run?
Its activation is 8.22% (inactive).

How did the activation turn out when `COc1ccc(CCNC(=O)c2ccccc2OCc2c(C)noc2C)cc1` was run?
Its activation is 7.09% (inactive).

For `CC1CCN(c2ccc3c(c2)S(=O)(=O)c2ccccc2C3=O)CC1`, which activation is on record?
Its activation is 9.57% (inactive).

With `O=C(COC(=O)C1(c2ccc(F)cc2)CCCC1)N1CCN(C(=O)c2ccco2)CC1` as the compound, how does the activation read?
Its activation is 3.96% (inactive).

For `O=C1CCC(=O)N1CC(O)COc1ccccc1` (configuration not stated), which activation is on record?
Its activation is 255% (active).

With `Cn1c2c(c(=O)n(C)c1=O)C(C(F)(F)F)(C(F)(F)F)N=C(CCC1CCCCC1)N2` as the compound, how does the activation read?
The activation was 9.24% (inactive).

Which activation does the source give for `CCOC(=O)C1CCCN(C2=NC(=O)/C(=C/c3ccc(N(C)C)cc3)S2)C1` (configuration not stated) here?
The activation was 8.97% (inactive).

For `O=C1/C(=C\c2c(NCCOCCO)nc3ccccn3c2=O)SC(=S)N1Cc1ccco1`, which activation is on record?
The activation was 92.6% (active).

`O=C(O)CN1C(=O)/C(=C/c2ccc(SCc3ccccc3)o2)SC1=S` was tested. Which activation did it give?
The activation was 39.7% (active).

Which activation does the source give for `O=C(COC(=O)C1CCCCC1)Nc1ccc([N+](=O)[O-])cc1` here?
Its activation is 82.4% (active).

`C=CCn1c(C)c(C(C)=O)c(N2CCN(c3ccccc3)CC2)nc1=S` was tested. Which activation did it give?
The activation was 74.9% (active).

Which activation does the source give for `CCOC(=O)C1=C(C)N(CCCCCC(=O)O)C(=O)NC1c1ccccc1Cl` (configuration not stated) here?
The activation was 6.32% (inactive).

For `COc1ccc(CCNC(=O)COC(=O)c2cc(=O)[nH]c3ccccc23)cc1`, which activation is on record?
The activation was 93% (active).

`COCCN1C(=O)/C(=C/c2ccc(N3CCCC3)cc2)SC1=S` was tested. Which activation did it give?
The activation was 15.2% (active).

For `O=C(Nc1ccc(N2CCN(C(=O)c3ccco3)CC2)cc1)c1ccc(F)cc1`, which activation is on record?
The activation was 14.9% (active).

How did the activation turn out when `Cc1ccc(C)c(C2=NNC(=O)CC2)c1` was run?
The activation was 2.35% (inactive).

For `Fc1ccc(CNC(=S)NCc2ccc(F)cc2)cc1`, which activation is on record?
Its activation is 54.8% (active).

With `Cc1ccc(-n2c(C)cc(C(=O)COC(=O)c3ccc[nH]c3=O)c2C)cc1` as the compound, how does the activation read?
The activation was 6.02% (inactive).

`O=C(c1ccc(Nc2cccc(C(F)(F)F)c2)nc1)N1CCCC1` was tested. Which activation did it give?
Its activation is 168% (active).

How did the activation turn out when `COc1cc2c3nnc(-c4ccc(F)cc4)c-3cn(Cc3cccc(F)c3)c2cc1OC` was run?
Its activation is 446% (active).

Which activation does the source give for `CCc1ccc(-n2c(O)c(C=NCCN(CC)CC)c(=O)[nH]c2=O)cc1` here?
Its activation is 20.8% (active).

How did the activation turn out when `COc1cc2c3nnc(-c4ccc(F)cc4)c-3cn(Cc3cccc(C)c3)c2cc1OC` was run?
The activation was 11.1% (inactive).

`COc1cccc(OC)c1C(=O)NNC(=O)c1ccccc1-n1cccc1` was tested. Which activation did it give?
Its activation is -0.16% (inactive).

Which activation does the source give for `Cc1nc(-n2[nH]c3c(c2=O)CCCC3)[nH]c(=O)c1Cc1ccccc1` here?
The activation was 28% (active).

For `O=C(Nc1ccc(Br)cc1)c1ccc(Br)c(S(=O)(=O)Nc2cccnc2)c1`, which activation is on record?
Its activation is 22.2% (active).

`Cc1cc([N+](=O)[O-])nn1CC(=O)Nc1c(C)n(C)n(-c2ccccc2)c1=O` was tested. Which activation did it give?
Its activation is 8.97% (inactive).

For `C=CCNc1nnc(SCC(=O)N2CCCCC2)c2ccccc12`, which activation is on record?
The activation was 15.7% (active).
